The target in assay [1] is Aurora kinase B (Homo sapiens) (UniProt Q96GD4). The experiment in a line: Inhibition of Aurora B (unknown origin) at 10 uM relative to control. Summed up: (§1)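 Single-point screen of each compound against a panel of 59 protein kinases, at 1 or 10 μM. The panel data are also summarised as a rescaled geometric mean selectivity score.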
The target of assay [2] is Ribosomal protein S6 kinase beta-1 (Homo sapiens) (UniProt P23443). The experiment in a line: Inhibition of S6K1 (unknown origin) at 10 uM relative to control. Put shortly:
(§2)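 Single-concentration screen across a panel of 59 protein kinases, with each compound tested at one fixed concentration. The read-out is residual kinase activity relative to control. Panel results are also condensed into a rescaled geometric mean (RGM) selectivity score.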

The target in assay [3] is Ribosomal protein S6 kinase alpha-5 (Homo sapiens) (UniProt O75582). The experiment in a line: Inhibition of MSK1 (unknown origin) at 10 uM relative to control. Put shortly: (§3)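 Single-concentration screen of each compound against a 59-protein-kinase panel, run at 10 µM or 1 µM. Activity relative to control is shown as a heat map across the panel.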
In assay [4] the target is MAP kinase-interacting serine/threonine-protein kinase 2 (Homo sapiens) (UniProt Q9HBH9). The experiment in a line: Inhibition of MNK2 (unknown origin) at 10 uM relative to control. Summed up: as §3
MAP kinase-interacting serine/threonine-protein kinase 2 (Homo sapiens), sequence (Q9HBH9 whole entry, looked up): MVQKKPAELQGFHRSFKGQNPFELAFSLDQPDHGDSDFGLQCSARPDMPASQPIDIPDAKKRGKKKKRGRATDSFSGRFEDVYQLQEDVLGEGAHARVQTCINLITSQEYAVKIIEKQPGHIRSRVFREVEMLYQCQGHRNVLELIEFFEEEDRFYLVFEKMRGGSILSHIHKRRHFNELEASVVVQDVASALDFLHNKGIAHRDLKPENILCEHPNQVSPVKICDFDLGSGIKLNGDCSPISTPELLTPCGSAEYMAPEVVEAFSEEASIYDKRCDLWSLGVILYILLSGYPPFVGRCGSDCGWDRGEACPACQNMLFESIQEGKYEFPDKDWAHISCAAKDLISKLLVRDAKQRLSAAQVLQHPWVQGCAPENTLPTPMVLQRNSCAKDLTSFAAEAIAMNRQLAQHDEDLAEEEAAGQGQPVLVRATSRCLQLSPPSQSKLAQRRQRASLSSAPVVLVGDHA
Assay [5] concerns the target SRSF protein kinase 1 (Homo sapiens) (UniProt Q96SB4). The experiment in a line: Inhibition of SRPK1 (unknown origin) at 10 uM relative to control. Summed up: as §2
The species entered for the next assay is Homo sapiens. The experiment in a line: Inhibition of PKA (unknown origin) at 10 uM relative to control. Summed up:
as §3

Assay [6] deals with Glycogen synthase kinase-3 beta (Homo sapiens) (UniProt P49841). The experiment in a line: Inhibition of GSK3b (unknown origin) at 10 uM relative to control. Summed up:
as §1

For assay [7], the target named is Phosphorylase kinase (Homo sapiens) (UniProt P15735+P46020+P46019+Q93100+Q16816). The experiment in a line: Inhibition of PHK (unknown origin) at 10 uM relative to control. Type of assay: protein-complex assay. Put shortly: as §3
Assay [8] concerns the target Protein kinase C alpha type (Homo sapiens) (UniProt P17252). The experiment in a line: Inhibition of PKCa (unknown origin) at 10 uM relative to control. Put shortly: as §3
Assay [9] deals with RAC-alpha serine/threonine-protein kinase (Homo sapiens) (UniProt P31749). The experiment in a line: Inhibition of PKBa (unknown origin) at 10 uM relative to control. Put shortly: as §3
RAC-alpha serine/threonine-protein kinase (Homo sapiens), sequence (P31749 whole entry): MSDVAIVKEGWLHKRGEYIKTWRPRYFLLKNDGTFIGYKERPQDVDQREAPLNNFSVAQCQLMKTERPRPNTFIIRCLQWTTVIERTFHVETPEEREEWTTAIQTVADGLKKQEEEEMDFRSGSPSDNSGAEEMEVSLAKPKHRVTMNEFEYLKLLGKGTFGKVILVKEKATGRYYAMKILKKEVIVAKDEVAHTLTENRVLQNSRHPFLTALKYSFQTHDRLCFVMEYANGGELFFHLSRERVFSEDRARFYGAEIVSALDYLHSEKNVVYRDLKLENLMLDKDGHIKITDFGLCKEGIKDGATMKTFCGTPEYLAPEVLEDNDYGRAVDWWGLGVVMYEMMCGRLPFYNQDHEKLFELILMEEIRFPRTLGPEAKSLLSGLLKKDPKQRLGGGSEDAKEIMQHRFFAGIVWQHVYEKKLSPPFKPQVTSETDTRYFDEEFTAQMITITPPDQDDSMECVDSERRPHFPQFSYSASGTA
For assay [10], the target named is Homeodomain-interacting protein kinase 2 (Homo sapiens) (UniProt Q9H2X6). The experiment in a line: Inhibition of HIPK2 (unknown origin) at 10 uM relative to control. Put shortly:
as §1

For assay [11], the target named is Tyrosine-protein kinase Lck (Homo sapiens) (UniProt P06239). The experiment in a line: Inhibition of Lck (unknown origin) at 10 uM relative to control. Put shortly:
as §1

Assay [12] concerns the target Maternal embryonic leucine zipper kinase (Homo sapiens) (UniProt Q14680). The experiment in a line: Inhibition of MELK (unknown origin) at 10 uM relative to control. Summed up:
as §3

Assay [13] concerns the target T1, Inhibitor of nuclear factor kappa-B kinase subunit beta (Homo sapiens) (UniProt O14920).
T1 sequence (whole entry): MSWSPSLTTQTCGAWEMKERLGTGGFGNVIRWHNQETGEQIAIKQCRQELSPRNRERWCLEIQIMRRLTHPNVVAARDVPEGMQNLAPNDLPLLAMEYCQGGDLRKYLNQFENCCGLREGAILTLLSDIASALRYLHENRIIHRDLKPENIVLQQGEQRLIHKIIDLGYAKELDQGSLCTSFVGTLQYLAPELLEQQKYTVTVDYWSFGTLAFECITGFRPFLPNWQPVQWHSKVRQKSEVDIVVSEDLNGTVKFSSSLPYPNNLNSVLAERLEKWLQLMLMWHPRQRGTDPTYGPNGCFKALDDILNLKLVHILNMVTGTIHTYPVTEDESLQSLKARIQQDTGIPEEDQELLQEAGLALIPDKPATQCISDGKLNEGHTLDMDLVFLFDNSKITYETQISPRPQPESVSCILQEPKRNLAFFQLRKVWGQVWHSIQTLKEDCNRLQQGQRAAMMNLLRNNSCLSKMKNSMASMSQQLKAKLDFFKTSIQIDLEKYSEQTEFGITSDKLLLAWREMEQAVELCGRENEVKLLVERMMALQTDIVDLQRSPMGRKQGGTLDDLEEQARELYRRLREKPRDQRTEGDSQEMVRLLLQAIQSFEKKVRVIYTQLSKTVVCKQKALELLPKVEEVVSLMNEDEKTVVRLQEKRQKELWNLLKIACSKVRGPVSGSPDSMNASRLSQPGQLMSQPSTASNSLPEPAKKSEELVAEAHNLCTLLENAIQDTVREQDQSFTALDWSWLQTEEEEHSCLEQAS
The experiment in a line: Inhibition of IKKb (unknown origin) at 10 uM relative to control. Put shortly:
as §1

Assay [14] has as its target Serine/threonine-protein kinase 26 (Homo sapiens) (UniProt Q9P289). The experiment in a line: Inhibition of MST4 (unknown origin) at 10 uM relative to control. Summed up:
as §3

Assay [15] concerns the target Mitogen-activated protein kinase 9 (Homo sapiens) (UniProt P45984). The experiment in a line: Inhibition of JNK2 (unknown origin) at 10 uM relative to control. Summed up:
as §1

Assay [16] concerns the target Calcium/calmodulin-dependent protein kinase type 1 (Homo sapiens) (UniProt Q14012). The experiment in a line: Inhibition of CAMK1 (unknown origin) at 10 uM relative to control. Summed up: as §1

Molecules are shown by their SMILES.

Mitogen-activated protein kinase 9 (Homo sapiens), sequence (P45984 whole entry, looked up): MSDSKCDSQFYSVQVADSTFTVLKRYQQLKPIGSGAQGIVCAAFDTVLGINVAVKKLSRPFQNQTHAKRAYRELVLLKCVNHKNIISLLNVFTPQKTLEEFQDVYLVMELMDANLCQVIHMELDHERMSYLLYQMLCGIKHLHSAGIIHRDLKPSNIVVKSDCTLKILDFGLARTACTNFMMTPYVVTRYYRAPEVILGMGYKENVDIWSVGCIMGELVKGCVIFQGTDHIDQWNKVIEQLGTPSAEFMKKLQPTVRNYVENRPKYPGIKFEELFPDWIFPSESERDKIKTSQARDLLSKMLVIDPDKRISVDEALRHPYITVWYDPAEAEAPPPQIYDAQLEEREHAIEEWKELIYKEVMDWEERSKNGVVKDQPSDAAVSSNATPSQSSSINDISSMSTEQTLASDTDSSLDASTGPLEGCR
Aurora kinase B (Homo sapiens), sequence (Q96GD4 whole entry): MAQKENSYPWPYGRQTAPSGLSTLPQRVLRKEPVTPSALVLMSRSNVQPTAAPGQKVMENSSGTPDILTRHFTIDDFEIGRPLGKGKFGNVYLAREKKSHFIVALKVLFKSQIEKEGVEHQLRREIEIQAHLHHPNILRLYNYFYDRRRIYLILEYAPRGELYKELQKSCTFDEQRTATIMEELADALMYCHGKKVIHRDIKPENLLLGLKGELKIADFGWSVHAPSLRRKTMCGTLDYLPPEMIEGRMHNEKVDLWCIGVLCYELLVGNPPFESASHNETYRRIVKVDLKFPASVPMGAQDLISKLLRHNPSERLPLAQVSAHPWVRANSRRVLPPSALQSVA
Homeodomain-interacting protein kinase 2 (Homo sapiens), sequence (Q9H2X6 whole entry, looked up): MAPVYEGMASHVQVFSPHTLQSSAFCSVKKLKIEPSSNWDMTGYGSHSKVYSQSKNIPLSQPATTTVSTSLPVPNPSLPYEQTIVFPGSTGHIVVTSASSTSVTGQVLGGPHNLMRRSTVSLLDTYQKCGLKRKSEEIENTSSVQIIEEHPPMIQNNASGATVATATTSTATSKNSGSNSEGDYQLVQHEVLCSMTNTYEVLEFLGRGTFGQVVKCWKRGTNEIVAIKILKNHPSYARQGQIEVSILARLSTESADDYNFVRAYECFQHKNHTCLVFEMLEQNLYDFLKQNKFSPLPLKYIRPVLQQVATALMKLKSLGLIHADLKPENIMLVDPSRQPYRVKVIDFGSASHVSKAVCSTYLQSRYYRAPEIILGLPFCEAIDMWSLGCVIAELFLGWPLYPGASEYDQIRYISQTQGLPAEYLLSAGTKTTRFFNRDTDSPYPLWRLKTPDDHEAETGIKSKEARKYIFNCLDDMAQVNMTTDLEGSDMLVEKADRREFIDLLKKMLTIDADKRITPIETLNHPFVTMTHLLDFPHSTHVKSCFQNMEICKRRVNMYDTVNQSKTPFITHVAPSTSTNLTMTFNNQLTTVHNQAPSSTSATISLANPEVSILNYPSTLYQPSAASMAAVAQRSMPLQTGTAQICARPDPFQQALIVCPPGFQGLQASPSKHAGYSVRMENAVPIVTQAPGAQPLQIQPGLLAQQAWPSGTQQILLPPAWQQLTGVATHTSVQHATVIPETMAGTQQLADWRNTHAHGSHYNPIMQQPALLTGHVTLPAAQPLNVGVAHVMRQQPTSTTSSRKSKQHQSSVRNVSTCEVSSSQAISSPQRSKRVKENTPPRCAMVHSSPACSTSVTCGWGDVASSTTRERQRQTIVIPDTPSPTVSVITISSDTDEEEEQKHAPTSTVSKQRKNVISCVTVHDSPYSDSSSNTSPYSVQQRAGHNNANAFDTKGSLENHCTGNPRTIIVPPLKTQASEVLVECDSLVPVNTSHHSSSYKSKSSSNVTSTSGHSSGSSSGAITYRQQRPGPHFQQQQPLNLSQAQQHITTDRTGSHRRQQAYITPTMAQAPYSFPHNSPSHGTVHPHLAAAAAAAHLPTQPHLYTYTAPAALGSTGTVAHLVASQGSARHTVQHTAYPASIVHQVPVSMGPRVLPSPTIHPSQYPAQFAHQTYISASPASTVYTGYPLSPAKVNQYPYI
Maternal embryonic leucine zipper kinase (Homo sapiens), sequence (Q14680 whole entry, looked up): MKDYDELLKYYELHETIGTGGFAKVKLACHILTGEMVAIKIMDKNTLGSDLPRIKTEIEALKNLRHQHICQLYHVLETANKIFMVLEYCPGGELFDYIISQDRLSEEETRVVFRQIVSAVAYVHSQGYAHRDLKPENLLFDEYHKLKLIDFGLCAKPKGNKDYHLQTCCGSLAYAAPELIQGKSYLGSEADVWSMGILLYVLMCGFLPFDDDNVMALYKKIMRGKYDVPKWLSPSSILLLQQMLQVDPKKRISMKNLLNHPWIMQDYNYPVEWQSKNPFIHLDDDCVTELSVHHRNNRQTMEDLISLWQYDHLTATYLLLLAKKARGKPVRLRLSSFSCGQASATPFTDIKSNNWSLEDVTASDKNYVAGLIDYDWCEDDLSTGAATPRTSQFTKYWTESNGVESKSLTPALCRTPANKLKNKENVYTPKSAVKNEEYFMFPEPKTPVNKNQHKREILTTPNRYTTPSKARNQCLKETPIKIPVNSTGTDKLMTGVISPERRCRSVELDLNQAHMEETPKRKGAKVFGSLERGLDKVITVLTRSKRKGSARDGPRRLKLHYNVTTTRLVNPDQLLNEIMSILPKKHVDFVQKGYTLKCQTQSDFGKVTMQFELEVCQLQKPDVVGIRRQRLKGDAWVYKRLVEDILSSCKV
Tyrosine-protein kinase Lck (Homo sapiens), sequence (P06239 2-509 limits assumed): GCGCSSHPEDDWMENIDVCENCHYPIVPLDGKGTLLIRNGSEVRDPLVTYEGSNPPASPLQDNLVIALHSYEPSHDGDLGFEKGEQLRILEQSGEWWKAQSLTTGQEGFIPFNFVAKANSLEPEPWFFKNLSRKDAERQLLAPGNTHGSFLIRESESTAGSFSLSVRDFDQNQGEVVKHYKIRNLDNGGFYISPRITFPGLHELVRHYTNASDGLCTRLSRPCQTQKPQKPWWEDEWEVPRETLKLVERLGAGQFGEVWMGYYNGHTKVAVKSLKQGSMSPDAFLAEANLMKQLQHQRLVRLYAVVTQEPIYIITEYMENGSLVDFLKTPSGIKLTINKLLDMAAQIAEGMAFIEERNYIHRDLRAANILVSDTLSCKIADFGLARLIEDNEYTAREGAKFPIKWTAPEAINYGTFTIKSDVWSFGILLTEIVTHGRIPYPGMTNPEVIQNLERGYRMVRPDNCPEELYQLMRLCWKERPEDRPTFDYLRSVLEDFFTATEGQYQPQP
SRSF protein kinase 1 (Homo sapiens), sequence (Q96SB4 whole entry): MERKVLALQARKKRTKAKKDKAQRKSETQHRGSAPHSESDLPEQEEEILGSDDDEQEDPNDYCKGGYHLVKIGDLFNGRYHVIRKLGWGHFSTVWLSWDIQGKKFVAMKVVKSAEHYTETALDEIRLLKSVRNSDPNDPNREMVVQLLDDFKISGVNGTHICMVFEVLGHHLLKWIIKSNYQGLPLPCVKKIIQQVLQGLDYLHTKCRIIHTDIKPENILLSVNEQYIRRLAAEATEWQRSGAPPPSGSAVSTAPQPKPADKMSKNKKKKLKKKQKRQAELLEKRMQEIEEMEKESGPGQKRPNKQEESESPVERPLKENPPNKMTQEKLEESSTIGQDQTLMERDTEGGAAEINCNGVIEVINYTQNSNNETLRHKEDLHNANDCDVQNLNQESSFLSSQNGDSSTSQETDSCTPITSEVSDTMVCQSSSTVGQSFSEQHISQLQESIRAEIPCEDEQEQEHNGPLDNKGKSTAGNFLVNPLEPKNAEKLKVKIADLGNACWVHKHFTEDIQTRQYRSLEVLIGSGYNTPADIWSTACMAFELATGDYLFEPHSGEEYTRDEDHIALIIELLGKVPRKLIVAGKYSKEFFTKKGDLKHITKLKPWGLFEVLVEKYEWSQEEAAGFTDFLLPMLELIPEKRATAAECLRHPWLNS

As to `Cc1n[nH]c2ccnc(NC3CCCCC3)c12`, the inhibition in assay [1] turned out to be 80%; in assay [2], 28%; in assay [3] it was 55%; in [4] it was 8%; in assay [5], 10%; in the assay filed under Homo sapiens, 49%. The inhibition is 23% in [6]; 60% in assay [7]; 25% in [8]; 29% in assay [9]; 38% in assay [10]; 13% in assay [11]. Moreover, the inhibition in assay [12] came out at 91%; in assay [13], 29%; in assay [14] it was 51%; in assay [15] it was 41%; in assay [16], 13%.

`Cc1n[nH]c2ccnc(OC3CCCCC3)c12`: the inhibition in assay [1] was found to be 88%; in [2] it was 78%; in assay [3], 92%; in assay [4], 37%; in assay [5], 20%; in the assay listed under Homo sapiens, 93%. Besides, the inhibition in assay [6] is 73%; in assay [7] it was 82%; in assay [8], 61%; in assay [9], 55%; in [10], 56%; in [11] it was 47%. In addition, the inhibition came to 95% in [12]; 35% in [13]; 48% in assay [14]; 66% in [15]; 41% in assay [16].

As for `Cc1n[nH]c2ccnc(Nc3ccccc3F)c12`, the inhibition is 80% in [1]; 36% in assay [2]; 43% in assay [3]; 24% in assay [4]; 17% in assay [5]; 9% in the assay filed under Homo sapiens. Also, the inhibition in [6] was found to be 53%; in assay [7], 45%; in assay [8], 26%; in [9], 34%; in [10] it was 50%; in [11], 22%. Also, the inhibition in assay [12] amounted to 83%; in [13], 49%; in assay [14], 28%; in assay [15] it was 54%; in [16], 23%.

On to `Cc1n[nH]c2ccnc(Nc3ccc4ncsc4c3)c12`, for which the inhibition in [2] turned out to be 19%; in [3] it was 77%; in assay [5], 0%; in [11], 8%; in assay [15] it was 49%.
